Experimental data published in ChEMBL document CHEMBL5724801, “EUbOPEN Chemogenomics Library - Multiplex” (2024).
Values joined by “and” are separate entries in the source; they are usually repeats but may differ in a detail not shown here. Equal entries are not always repeated.

Legend:
[1] = tested on: HEK-293T; test: Multiplex assay against HEK293T; format: toxicity, cell-based; conditions: human
How it was run: (§1)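 Phenotypes for tubulin, mitochondrial mass and membrane permeability are expressed as per cents of healthy-nucleus cells. Cells were stained live at seeding with Hoechst33342, BioTracker Green Microtubule Cytoskeleton Dye, MitoTracker Red and Annexin V Alexa Fluor 680, then imaged after compound addition on a CQ1 microscope at 37°C and 5% CO2. Machine-learning gating in CellPathfinder separated Hoechst high-intensity objects from normal cells, divided normal cells by nuclear state (healthy, pyknosed, fragmented) and divided pyknosed cells into mitotic or apoptotic.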

[2] = tested on: U2OS; test: Multiplex assay against U2OS; format: toxicity, cell-based; conditions: human; how it was run: as §1
[3] = 12 h, 1 µM, compound concentration 1 uM
[4] = 12 h, 10 µM, compound concentration 10 uM
[5] = 24 h, 1 µM, compound concentration 1 uM
[6] = 24 h, 10 µM, compound concentration 10 uM
[7] = 48 h, 1 µM, compound concentration 1 uM
[8] = 48 h, 10 µM, compound concentration 10 uM

COC[C@@H](c1ccc(C(F)(F)F)cc1)N1CCN(C2(C)CCN(C(=O)c3c(C)ncnc3C)CC2)C[C@@H]1C.O=C(O)/C=C\C(=O)O [VICRIVIROC MALEATE]
Population Apoptotic (%) [1, 3]: 46% and 45% | Population Fragmented Nuclei (%) [1, 3]: 7% | Population Healthy Nuclei (%) [1, 3]: 80% | Population Hoechst High Intensity Objects (%) [1, 3]: 9% and 5% | Population Membrane Permeable-Phenotype (%) [1, 3]: 0% | Population Mitochondria Different-Phenotype (%) [1, 3]: 47% and 51% | Population Mitotic Cells (%) [1, 3]: 53% and 54% | Population Normal (%) [1, 3]: 90% and 94% | Population Pyknosed Nuclei (%) [1, 3]: 12% and 11% | Population Tubulin-Different-Phenotype (%) [1, 3]: 27% and 17% | Total Cell Count [1, 3]: 406 and 387 | Population Apoptotic (%) [1, 4]: 44% and 62% | Population Fragmented Nuclei (%) [1, 4]: 6% and 5% | Population Healthy Nuclei (%) [1, 4]: 75% and 72% | Population Hoechst High Intensity Objects (%) [1, 4]: 8% and 16% | Population Membrane Permeable-Phenotype (%) [1, 4]: 0% | Population Mitochondria Different-Phenotype (%) [1, 4]: 63% and 78% | Population Mitotic Cells (%) [1, 4]: 55% and 37% | Population Normal (%) [1, 4]: 91% and 83% | Population Pyknosed Nuclei (%) [1, 4]: 18% and 21% | Population Tubulin-Different-Phenotype (%) [1, 4]: 57% and 51% | Total Cell Count [1, 4]: 315 and 265 | Population Apoptotic (%) [1, 5]: 30% and 31% | Population Fragmented Nuclei (%) [1, 5]: 9% | Population Healthy Nuclei (%) [1, 5]: 79% and 82% | Population Hoechst High Intensity Objects (%) [1, 5]: 6% and 5% | Population Membrane Permeable-Phenotype (%) [1, 5]: 0% and 1% | Population Mitochondria Different-Phenotype (%) [1, 5]: 24% | Population Mitotic Cells (%) [1, 5]: 69% and 68% | Population Normal (%) [1, 5]: 93% and 94% | Population Pyknosed Nuclei (%) [1, 5]: 10% and 8% | Population Tubulin-Different-Phenotype (%) [1, 5]: 21% and 11% | Total Cell Count [1, 5]: 564 and 515 | Population Apoptotic (%) [1, 6]: 34% and 60% | Population Fragmented Nuclei (%) [1, 6]: 6% and 10% | Population Healthy Nuclei (%) [1, 6]: 80% and 77% | Population Hoechst High Intensity Objects (%) [1, 6]: 6% and 16% | Population Membrane Permeable-Phenotype (%) [1, 6]: 0% | Population Mitochondria Different-Phenotype (%) [1, 6]: 53% and 70% | Population Mitotic Cells (%) [1, 6]: 66% and 39% | Population Normal (%) [1, 6]: 93% and 83% | Population Pyknosed Nuclei (%) [1, 6]: 13% and 12% | Population Tubulin-Different-Phenotype (%) [1, 6]: 49% and 39% | Total Cell Count [1, 6]: 406 and 310 | Population Apoptotic (%) [1, 7]: 21% and 34% | Population Fragmented Nuclei (%) [1, 7]: 11% and 13% | Population Healthy Nuclei (%) [1, 7]: 80% and 81% | Population Hoechst High Intensity Objects (%) [1, 7]: 2% | Population Membrane Permeable-Phenotype (%) [1, 7]: 1% | Population Mitochondria Different-Phenotype (%) [1, 7]: 13% and 11% | Population Mitotic Cells (%) [1, 7]: 78% and 65% | Population Normal (%) [1, 7]: 97% | Population Pyknosed Nuclei (%) [1, 7]: 7% and 5% | Population Tubulin-Different-Phenotype (%) [1, 7]: 12% and 8% | Total Cell Count [1, 7]: 930 and 751 | Population Apoptotic (%) [1, 8]: 38% and 53% | Population Fragmented Nuclei (%) [1, 8]: 12% and 14% | Population Healthy Nuclei (%) [1, 8]: 75% and 70% | Population Hoechst High Intensity Objects (%) [1, 8]: 4% and 11% | Population Membrane Permeable-Phenotype (%) [1, 8]: 0% | Population Mitochondria Different-Phenotype (%) [1, 8]: 49% and 50% | Population Mitotic Cells (%) [1, 8]: 61% and 46% | Population Normal (%) [1, 8]: 95% and 88% | Population Pyknosed Nuclei (%) [1, 8]: 11% and 15% | Population Tubulin-Different-Phenotype (%) [1, 8]: 35% and 38% | Total Cell Count [1, 8]: 559 and 394 | Population Apoptotic (%) [2, 3]: 82% and 81% | Population Fragmented Nuclei (%) [2, 3]: 34% and 21% | Population Healthy Nuclei (%) [2, 3]: 54% and 67% | Population Hoechst High Intensity Objects (%) [2, 3]: 4% and 2% | Population Membrane Permeable-Phenotype (%) [2, 3]: 8% and 11% | Population Mitochondria Different-Phenotype (%) [2, 3]: 4% and 14% | Population Mitotic Cells (%) [2, 3]: 17% and 18% | Population Normal (%) [2, 3]: 95% and 97% | Population Pyknosed Nuclei (%) [2, 3]: 11% and 10% | Population Tubulin-Different-Phenotype (%) [2, 3]: 3% and 7% | Total Cell Count [2, 3]: 261 and 105 | Population Apoptotic (%) [2, 4]: 86% and 33% | Population Fragmented Nuclei (%) [2, 4]: 26% and 28% | Population Healthy Nuclei (%) [2, 4]: 65% | Population Hoechst High Intensity Objects (%) [2, 4]: 1% and 2% | Population Membrane Permeable-Phenotype (%) [2, 4]: 13% and 5% | Population Mitochondria Different-Phenotype (%) [2, 4]: 3% and 6% | Population Normal (%) [2, 4]: 98% and 97% | Population Pyknosed Nuclei (%) [2, 4]: 8% and 6% | Population Tubulin-Different-Phenotype (%) [2, 4]: 3% and 6% | Total Cell Count [2, 4]: 270 and 91 | Population Apoptotic (%) [2, 5]: 77% and 93% | Population Fragmented Nuclei (%) [2, 5]: 25% and 20% | Population Healthy Nuclei (%) [2, 5]: 67% and 64% | Population Hoechst High Intensity Objects (%) [2, 5]: 3% and 4% | Population Membrane Permeable-Phenotype (%) [2, 5]: 5% and 10% | Population Normal (%) [2, 5]: 96% and 95% | Population Pyknosed Nuclei (%) [2, 5]: 7% and 15% | Population Tubulin-Different-Phenotype (%) [2, 5]: 2% and 10%
